Experimental data pooled from the literature.
Each line is one published result; the experiments were not run side by side.
Target: Serine/threonine-protein kinase Nek6 (NEK6, Homo sapiens, UniProt Q9HC98)

SMILES | read-out | mode | method | concentration | measurement | value
CNC(=O)c1cc(Oc2ccc(NC(=O)Nc3ccc(Cl)c(C(F)(F)F)c3)cc2)ccn1 | enzyme activity | inhibitor |  | 0.3 µM | inhibition | -13%
Cc1ccc(NC(=O)c2ccc(C)c(C(F)(F)F)c2)cc1C#Cc1nn(C2CCC(O)CC2)c2ncnc(N)c12 (stereo not shown) | cell-free assay |  |  | 10 µM | remaining signal | 98%
CCN(CC)CCNC(=O)c1c(C)[nH]c(/C=C2\C(=O)Nc3ccc(F)cc32)c1C | enzyme activity | inhibitor |  | 0.3 µM | inhibition | -14%
N#CCCc1ccc2c(c1)-c1[nH]c3ccc([N+](=O)[O-])cc3c1CC(=O)N2 | cell-free assay |  |  | 0.5 µM | remaining signal | 101%
Cn1cc(Cl)c2c(Oc3c(F)cc(Nc4cc(Cl)nc(N)n4)cc3F)ccnc21 | cell-free assay |  | competition with immobilised ligand | 0.1 µM | remaining binding | 100%
FC(F)(F)Oc1cccc(-c2cnc3ccc(-c4ccncc4)nn23)c1 | enzyme activity | inhibitor | radiometric | 5 µM | activity vs control | 93%
C[C@H](c1ccnc(Nc2nc3ccc(-c4cc(N(C)C)ncn4)cc3[nH]2)c1)N1CCN(C(=O)CC(F)(F)F)CC1 | cell-free assay |  | competition with immobilised ligand | 0.1 µM | remaining binding | 83%
COc1cc2ncnc(Nc3ccc(Oc4ccccc4)cc3C)c2cc1OC | enzyme activity | inhibitor |  | 1 µM | inhibition | -8%
CC/C(=N\NC(=O)NCc1cccc(O)c1)c1ccc(O)c(C)c1O | enzyme activity | inhibitor |  | 0.1 µM | inhibition | 0.2%
CCCCN(CCCC)C(=O)CN1C[C@H](c2cc(OC)c3c(c2)OCO3)[C@@H](C(=O)O)[C@@H]1CC(C)(C)CCC | cell-free assay |  | competition with immobilised ligand | 1 µM | remaining binding | 100%
O=C1NC(=O)c2cc(Nc3ccc(F)cc3)c(Nc3ccc(F)cc3)cc21 | cell-free assay |  |  | 0.5 µM | remaining signal | 109%
Cc1cc(-n2nc(Cc3cc(F)cc(C(F)(F)F)c3)nc2C)ccc1C(N)=O | cell-free assay |  | competition with immobilised ligand | 1 µM | remaining binding | 95%
Cc1cc(NC(=O)c2cccc3cc(-c4cccc5[nH]nc(N)c45)ccc23)ccc1F | enzyme activity | inhibitor |  | 0.1 µM | activity vs control | 99%
